Test results taken from ChEMBL document CHEMBL2346606, “Inhibitors of the TAM subfamily of tyrosine kinases: synthesis and biological evaluation” (Eur J Med Chem, 2013).

Columns and labels:
[1] = test system: KB; test: Growth inhibition of human KB cells at 10 uM after 72 hrs by […] relative to control; type: functional; settings: read-out: GI
How it was run: (§1)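 KB and Vero cells were grown in D-MEM with 10% FCS and antibiotics under 5% CO2, plated, then dosed 24 h later at 10^-5 M from DMSO (controls 1% DMSO). After 72 h, MTS was added for 3 h at 37 °C and A490 read. Inhibition = (1 − OD treated/OD control) × 100, in triplicate.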

[2] = Growth inhibition of African green monkey Vero cells at 10 uM after 72 hrs by […] assay relative to control; type: cell-based; settings: chlorocebus sabaeus, read-out: GI; how it was run: as §1
[3] = test system: HT-29; test: Growth inhibition of human HT-29 cells at 10 uM after 72 hrs by […] assay relative to control; type: functional; settings: HT-29, 72 h, read-out: GI
How it was run: (§2)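 HT29, MCF7 and PC-3 cells were grown in RPMI, plated, and treated 24 h later with compound in DMSO at 10^-5 M (DMSO controls, 1% final). After 72 h exposure, MTS reagent was added for 3 h at 37 °C and absorbance read at 490 nm. Proliferation inhibition = [1 − OD treated/OD control] × 100, triplicate experiments.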

[4] = test system: MCF7; test: Growth inhibition of human MCF7 cells at 10 uM after 72 hrs by […] assay relative to control; type: functional; settings: MCF7, 72 h, read-out: GI; how it was run: as §2
[5] = test system: PC-3; test: Growth inhibition of human PC3 cells at 10 uM after 72 hrs by […] assay relative to control; type: functional; settings: PC-3, 72 h, read-out: GI; how it was run: as §2

O=C(Nc1ccc(Nc2ncnc3[nH]cnc23)c(F)c1)c1cccn(-c2cccc(C(F)(F)F)c2)c1=O
< 10%: inhibition of growth at 10 µM [1] | inhibition at 72 h, 10 µM [2] | inhibition of growth at 10 µM [3] | inhibition of growth at 10 µM [4] | inhibition of growth at 10 µM [5]

O=C(Nc1cccc(-c2ncnc3[nH]cnc23)c1)c1cccn(-c2cccc(F)c2)c1=O
< 10%: inhibition of growth at 10 µM [1] | inhibition at 72 h, 10 µM [2] | inhibition of growth at 10 µM [3] | inhibition of growth at 10 µM [4] | inhibition of growth at 10 µM [5]

O=C(Nc1cccc(-c2nc3c(Nc4cccc(C(F)(F)F)c4)ncnc3[nH]2)c1)c1ccccc1F
< 10%: inhibition of growth at 10 µM [1] | inhibition at 72 h, 10 µM [2] | inhibition of growth at 10 µM [3] | inhibition of growth at 10 µM [4] | inhibition of growth at 10 µM [5]

O=C(Nc1cccc(-c2ncnc3[nH]cnc23)c1)c1cccnc1F
< 10%: inhibition of growth at 10 µM [1] | inhibition at 72 h, 10 µM [2] | inhibition of growth at 10 µM [3] | inhibition of growth at 10 µM [4] | inhibition of growth at 10 µM [5]

COc1ncccc1C(=O)Nc1ccc(Nc2ncnc3[nH]cnc23)cc1
< 10%: inhibition of growth at 10 µM [1] | inhibition at 72 h, 10 µM [2] | inhibition of growth at 10 µM [3] | inhibition of growth at 10 µM [4] | inhibition of growth at 10 µM [5]

COc1ccccc1C(=O)Nc1cccc(-c2ncnc3[nH]cnc23)c1
< 10%: inhibition of growth at 10 µM [1] | inhibition at 72 h, 10 µM [2] | inhibition of growth at 10 µM [3] | inhibition of growth at 10 µM [4] | inhibition of growth at 10 µM [5]

COc1ccccc1C(=O)Nc1cccc(-c2nc3c(Nc4ccccc4)ncnc3[nH]2)c1
< 10%: inhibition of growth at 10 µM [1] | inhibition at 72 h, 10 µM [2] | inhibition of growth at 10 µM [3] | inhibition of growth at 10 µM [4] | inhibition of growth at 10 µM [5]

COc1ncccc1C(=O)Nc1cccc(-c2nc3c(Nc4cccc(F)c4)ncnc3[nH]2)c1
< 10%: inhibition of growth at 10 µM [1] | inhibition at 72 h, 10 µM [2] | inhibition of growth at 10 µM [3] | inhibition of growth at 10 µM [4] | inhibition of growth at 10 µM [5]

O=C(Nc1ccc(Nc2ncnc3[nH]cnc23)cc1)c1ccccc1F
< 10%: inhibition of growth at 10 µM [1] | inhibition at 72 h, 10 µM [2] | inhibition of growth at 10 µM [3] | inhibition of growth at 10 µM [4] | inhibition of growth at 10 µM [5]

O=C(Nc1ccc(Oc2ncnc3[nH]cnc23)c(F)c1)c1ccccc1F
< 10%: inhibition of growth at 10 µM [1] | inhibition at 72 h, 10 µM [2] | inhibition of growth at 10 µM [3] | inhibition of growth at 10 µM [4] | inhibition of growth at 10 µM [5]

Cc1cc(C(=O)Nc2cccc(-c3ncnc4[nH]cnc34)c2)ccc1Br
< 10%: inhibition of growth at 10 µM [1] | inhibition at 72 h, 10 µM [2] | inhibition of growth at 10 µM [3] | inhibition of growth at 10 µM [4] | inhibition of growth at 10 µM [5]

Cc1cc(C(=O)Nc2cccc(-c3nc4c(Nc5ccc(F)cc5)ncnc4[nH]3)c2)ccc1Br
< 10%: inhibition of growth at 10 µM [1] | inhibition at 72 h, 10 µM [2] | inhibition of growth at 10 µM [3] | inhibition of growth at 10 µM [4] | inhibition of growth at 10 µM [5]

COc1ncccc1C(=O)Nc1cccc(-c2nc3c(Nc4ccc(F)cc4)ncnc3[nH]2)c1
< 10%: inhibition of growth at 10 µM [1] | inhibition at 72 h, 10 µM [2] | inhibition of growth at 10 µM [3] | inhibition of growth at 10 µM [4] | inhibition of growth at 10 µM [5]

O=C(Nc1ccc(Nc2ncnc3[nH]cnc23)c(F)c1)c1cccn(-c2ccc(C(F)(F)F)cc2)c1=O
< 10%: inhibition of growth at 10 µM [1] | inhibition at 72 h, 10 µM [2] | inhibition of growth at 10 µM [3] | inhibition of growth at 10 µM [4] | inhibition of growth at 10 µM [5]

O=C(Nc1cccc(-c2nc3c(Nc4ccc(F)cc4)ncnc3[nH]2)c1)c1ccccc1F
< 10%: inhibition of growth at 10 µM [1] | inhibition at 72 h, 10 µM [2] | inhibition of growth at 10 µM [3] | inhibition of growth at 10 µM [4] | inhibition of growth at 10 µM [5]

Cc1cc(C(=O)Nc2ccc(Nc3ncnc4[nH]cnc34)c(F)c2)ccc1Br
< 10%: inhibition of growth at 10 µM [1] | inhibition at 72 h, 10 µM [2] | inhibition of growth at 10 µM [3] | inhibition of growth at 10 µM [4] | inhibition of growth at 10 µM [5]

O=C(Nc1cccc(-c2ncnc3[nH]cnc23)c1)c1cccn(-c2ccc(C(F)(F)F)cc2)c1=O
< 10%: inhibition of growth at 10 µM [1] | inhibition at 72 h, 10 µM [2] | inhibition of growth at 10 µM [3] | inhibition of growth at 10 µM [4] | inhibition of growth at 10 µM [5]

O=C(Nc1cccc(-c2nc3c(Nc4ccccc4)ncnc3[nH]2)c1)c1ccccc1F
< 10%: inhibition of growth at 10 µM [1] | inhibition at 72 h, 10 µM [2] | inhibition of growth at 10 µM [3] | inhibition of growth at 10 µM [4] | inhibition of growth at 10 µM [5]

O=C(Nc1ccc(Nc2ncnc3[nH]cnc23)cc1)c1cccn(-c2cccc(C(F)(F)F)c2)c1=O
< 10%: inhibition of growth at 10 µM [1] | inhibition at 72 h, 10 µM [2] | inhibition of growth at 10 µM [3] | inhibition of growth at 10 µM [4] | inhibition of growth at 10 µM [5]

O=C(Nc1ccc(Nc2ncnc3[nH]cnc23)c(F)c1)c1cccn(-c2ccc(F)cc2)c1=O
< 10%: inhibition of growth at 10 µM [1] | inhibition at 72 h, 10 µM [2] | inhibition of growth at 10 µM [3] | inhibition of growth at 10 µM [4] | inhibition of growth at 10 µM [5]

COc1ncccc1C(=O)Nc1ccc(Nc2ncnc3[nH]cnc23)c(F)c1
< 10%: inhibition of growth at 10 µM [1] | inhibition at 72 h, 10 µM [2] | inhibition of growth at 10 µM [3] | inhibition of growth at 10 µM [4] | inhibition of growth at 10 µM [5]

O=C(Nc1ccc(Nc2ncnc3[nH]cnc23)c(F)c1)c1cccnc1F
< 10%: inhibition of growth at 10 µM [1] | inhibition at 72 h, 10 µM [2] | inhibition of growth at 10 µM [3] | inhibition of growth at 10 µM [4] | inhibition of growth at 10 µM [5]

COc1ncccc1C(=O)Nc1cccc(-c2nc3c(Nc4cccc(C(F)(F)F)c4)ncnc3[nH]2)c1
< 10%: inhibition of growth at 10 µM [1] | inhibition at 72 h, 10 µM [2] | inhibition of growth at 10 µM [3] | inhibition of growth at 10 µM [4] | inhibition of growth at 10 µM [5]

COc1ccccc1C(=O)Nc1cccc(-c2nc3c(Nc4ccc(F)cc4)ncnc3[nH]2)c1
< 10%: inhibition of growth at 10 µM [1] | inhibition at 72 h, 10 µM [2] | inhibition of growth at 10 µM [3] | inhibition of growth at 10 µM [4] | inhibition of growth at 10 µM [5]

COc1ccccc1C(=O)Nc1cccc(-c2nc3c(Nc4cccc(C(F)(F)F)c4)ncnc3[nH]2)c1
< 10%: inhibition of growth at 10 µM [1] | inhibition at 72 h, 10 µM [2] | inhibition of growth at 10 µM [3] | inhibition of growth at 10 µM [4] | inhibition of growth at 10 µM [5]

Cc1cc(C(=O)Nc2cccc(-c3nc4c(Nc5cccc(F)c5)ncnc4[nH]3)c2)ccc1Br
< 10%: inhibition of growth at 10 µM [1] | inhibition at 72 h, 10 µM [2] | inhibition of growth at 10 µM [3] | inhibition of growth at 10 µM [4] | inhibition of growth at 10 µM [5]

O=C(Nc1ccc(Nc2ncnc3[nH]cnc23)cc1)c1cccnc1F
< 10%: inhibition of growth at 10 µM [1] | inhibition at 72 h, 10 µM [2] | inhibition of growth at 10 µM [3] | inhibition of growth at 10 µM [4] | inhibition of growth at 10 µM [5]

COc1cc2c(Nc3ccc(Br)cc3F)ncnc2cc1OCC1CCN(C)CC1 [VANDETANIB]
< 10%: inhibition of growth at 10 µM [1] | inhibition at 72 h, 10 µM [2] | inhibition of growth at 10 µM [3] | inhibition of growth at 10 µM [4] | inhibition of growth at 10 µM [5]

O=C(Nc1ccc(Nc2ncnc3[nH]cnc23)c(F)c1)c1cccn(-c2cccc(F)c2)c1=O
< 10%: inhibition of growth at 10 µM [1] | inhibition at 72 h, 10 µM [2] | inhibition of growth at 10 µM [3] | inhibition of growth at 10 µM [4] | inhibition of growth at 10 µM [5]
